Results collected from several papers.
Compare with care: the assays were run in different laboratories.
Target: RAC-beta serine/threonine-protein kinase (AKT2, Homo sapiens, UniProt P31751)

Structure (SMILES)	read-out	method	tested at	remaining binding [%]
C[C@@H]1CN(c2ccc3ncc(-c4ccc5[nH]nc(C6CC6)c5c4)n3n2)C[C@H](C)O1	binding	competition with immobilised ligand	0.5 µM	97
CC(C)(C)c1ccc(-c2nc(CBr)nn2-c2cccc(O)c2)cc1	cell-free assay	competition with immobilised ligand	10 µM	70
O=C(c1ccc(Nc2ncc(Cl)c(-c3ccc(Cl)s3)n2)cc1)N1CCC(N2CCCC2)CC1	binding	competition with immobilised ligand	1 µM	89
COc1ncc2cc3ccccc3nc2c1C#N	cell-free assay	competition with immobilised ligand	5 µM	95
O=C(O)[C@@H]1[C@@H](Cn2nnc3ccccc3c2=O)CC[C@H]1C(=O)c1ccc(OCCC2CCOCC2)cc1	cell-free assay	competition with immobilised ligand	1 µM	100
c1cnn2ncc(-c3ccnc(N4CCC45COC5)n3)c2c1	binding		1 µM	96
Cc1c(NC(=O)c2cc(C(N)=O)nc3cc(F)ccc23)c(C(F)(F)F)nn1Cc1ccc(C#N)cc1	cell-free assay	competition with immobilised ligand	1 µM	98
c1cncc(-c2cccc(Nc3nccc(NC4CCCCC4)n3)c2)c1	binding	competition with immobilised ligand	10 µM	62
CC(C)CC(=O)N1CCc2nc(-c3ccc(Br)cc3)nc(N(C)Cc3ccccc3)c2C1	cell-free assay	competition with immobilised ligand	0.1 µM	100
CC1CCCN1c1nccc(-c2cnn3ncccc23)n1 (stereo not drawn)	binding		1 µM	100
O=C(Nc1c[nH]nc1C(=O)NC1CCNCC1)c1cc(F)cc(F)c1	binding	competition with immobilised ligand	1 µM	87
Cc1cnn2ncc(-c3ccnc(N(C)C)n3)c2c1	binding		1 µM	100
CC(=O)N1CCC(c2ccc(C(=O)NC(=N)N)cc2C(F)(F)F)CC1	cell-free assay	competition with immobilised ligand	1 µM	99
C[C@H]1CCN(c2nccc(-c3cnn4ncccc34)n2)C1	binding		1 µM	100
O=C(NCCCN1CCOCC1)c1ccc(Nc2ncc(Cl)c(-c3ccc(Cl)s3)n2)cc1	binding	competition with immobilised ligand	1 µM	100
CN(C)c1ncnc(-c2ccc3nc(Nc4cc(CN5CCN(C(=O)CC(F)(F)F)CC5)ccn4)[nH]c3c2)c1Cl	cell-free assay	competition with immobilised ligand	1 µM	95
CN(CCCC(F)(F)F)c1nccc(-c2cnn3ncccc23)n1	binding		1 µM	75
Cc1cnc(Nc2ccc(C(=O)N3CCC(N4CCCC4)CC3)cc2)nc1-c1cc2ccccc2s1	binding	competition with immobilised ligand	1 µM	83
N[C@H]1CCN(c2nccc(-c3cnn4ncccc34)n2)C1	binding		1 µM	100
COc1cnc(Nc2cccc(S(N)(=O)=O)c2)nc1N1CCN(c2ccccc2)C(=O)C1	binding	competition with immobilised ligand	1 µM	100
Cc1c[nH]c2nccc(Oc3c(F)cc(Nc4cc(Cl)nc(N)n4)cc3F)c12	cell-free assay	competition with immobilised ligand	0.1 µM	98
CN(C)c1nccc(-c2cnc3ncccn23)n1	binding		1 µM	88
N#CC1(c2ccccn2)CCN(Cc2cc(C(=O)N3CCCC3)c(=O)n3ccccc23)CC1	cell-free assay	competition with immobilised ligand	1 µM	84
COc1cnc(Nc2cccc(S(N)(=O)=O)c2)nc1N1CCN(c2ccccc2)CC1	binding	competition with immobilised ligand	1 µM	94
